Experiment [1] in a line: hit retest on RPL19A-GFP reporter strain – cell-based, S. cerevisiae, flow cytometry, cherry picks, mother/daughter gates, confirmation (AID 2270;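 active = GFP response below 50% of the DMSO control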). The conditions noted are these: 3 h, at 10 µM, stronger effect = lower value, 100 = same GFP as DMSO wells. (In general: Flow cytometry measures light scatter and fluorescence of single cells or particles in a stream.)
The nature of experiment [2]: yeast TOR pathway reporter LAP4-GFP change – cell-based, cherry picks, flow cytometry, mother/daughter gates, confirmation (AID 2271;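 active = GFP response above 150% of the DMSO control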;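 note: ratio of sample to DMSO plate mean so 100% equals DMSO level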). Particulars: S. cerevisiae LAP4-GFP strain, 3 h, at 10 µM, stronger effect = higher value, 100 means same as DMSO control. A digest of the protocol:
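material = Alexa 633-stained baker's yeast GFP-fusion strain | amount = 0.2 OD600 cells | schedule = 30 °C, 3 h compound incubation, rotating | signal = GFP by flow cytometry | measure = per-gate (all, mother, daughter) GFP response vs DMSO | controls = positive rapamycin (400 ng/mL), negative DMSO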

Experiment [3] can be described thus: TOR pathway reporter MEP2-GFP, retest of hits – S. cerevisiae, flow cytometry GFP, cherry picks, confirmation (AID 2272;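 active = GFP response above 150% of the DMSO control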;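 note: ratio of well signal to plate DMSO mean so 100% equals DMSO level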). The conditions noted are these: S. cerevisiae MEP2-GFP strain, 3 h, at 10 µM, stronger effect = higher value.
A short description of experiment [4]: yeast AGP1-GFP fluorescence change, single-dose – cell-based, flow cytometry, S. cerevisiae, cherry picks, confirmation (AID 2273).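 Note: median GFP channel fluorescence over the whole cell population gate.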 The conditions noted are these: S. cerevisiae AGP1-GFP strain, 3 h, at 10 µM.
Experiment [5] is described as follows: TOR pathway CIT2 reporter hit retest – S. cerevisiae, GFP fusion, cherry picks, mother/daughter gates, confirmation (AID 2274). Particulars: S. cerevisiae CIT2-GFP strain, flow cytometry, 3 h, at 10 µM, stronger effect = higher value.
[6] abbreviates: measured here: daughter cell gate.
Where [7] appears, read: measured here: mother cell gate.
[8] abbreviates: measured here: daughter cell gate response.
Setting [9] is: measured here: mother cell gate response.

Calls of active or inactive are those of the source.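 Rule for the calls, unless noted: active = GFP response above 150% of the DMSO level; inconclusive = fewer than 70 events counted for a yeast strain; inactive = the rest.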

As for `CCc1ccc(C(=O)COC(=O)c2n[nH]c3ccccc23)cc1`, the GFP response vs DMSO is 95.8% (inactive) in experiment [1], 97.3% in experiment [1] (setting [6]), 94% in experiment [1] (setting [7]) and 101% (inactive) in experiment [3]. Moreover, the GFP response relative to DMSO in experiment [2] was 102% (inactive); in experiment [2] (setting [8]) it was 101%; in experiment [2] (setting [9]) it was 104%. Besides, the GFP response, % of DMSO in experiment [4] was 101% (inactive); in experiment [5], 101% (inactive); in experiment [5] (setting [6]), 97.6%; in experiment [5] (setting [7]), 102%.
For the compound `Cc1ccc2[nH]c3c(=O)n(CC(=O)N4CCN(C)CC4)ncc3c2c1`, the GFP response vs DMSO was 95% (inactive) in experiment [1], 93.4% in experiment [1] (setting [6]), 96.2% in experiment [1] (setting [7]) and 98.3% (inactive) in experiment [3]. Besides, the figures for the GFP response relative to DMSO in experiment [2], in experiment [2] (setting [8]) and in experiment [2] (setting [9]) were 95.4% (inactive), 96% and 96.1%, respectively. For the same compound, the GFP response, % of DMSO in experiment [4] was 99.3% (inactive); in experiment [5] it was 101% (inactive); in experiment [5] (setting [6]), 103%; in experiment [5] (setting [7]) it was 101%.
Consider `Cc1ccc(C2=NOC(=O)/C2=C\c2ccc(C)o2)cc1`, for which the GFP response vs DMSO in experiment [1] is 101% (inactive); in experiment [1] (setting [6]) it was 89.7%; in experiment [1] (setting [7]), 90.8%; in experiment [3], 110% (inactive). Besides, the GFP response relative to DMSO is 230% (active) in experiment [2], 134% in experiment [2] (setting [8]) and 224% in experiment [2] (setting [9]). In addition, the GFP response, % of DMSO in experiment [4] is 97% (inactive); in experiment [5] it was 87.2% (inactive); in experiment [5] (setting [6]) it was 87.3%; in experiment [5] (setting [7]), 72.8%.
For the compound `CCc1c2ccccc2nn1-c1ccccc1C(=O)C(C)=O`, the GFP response vs DMSO in experiment [1] was 95.8% (inactive); in experiment [1] (setting [6]), 97.3%; in experiment [1] (setting [7]), 94%; in experiment [3], 103% (inactive). Further, the GFP response relative to DMSO in experiment [2] is 102% (inactive); in experiment [2] (setting [8]), 101%; in experiment [2] (setting [9]), 102%. The GFP response, % of DMSO in experiment [4] was 100% (inactive); in experiment [5] it was 98.6% (inactive); in experiment [5] (setting [6]) it was 99.3%; in experiment [5] (setting [7]), 98.2%.
Consider `COCc1nnc(NC(=O)c2ccc(S(=O)(=O)N(C)c3ccccc3)cc2)o1`, for which the GFP response vs DMSO in experiment [1] was 96.8% (inactive); in experiment [1] (setting [6]), 96.6%; in experiment [1] (setting [7]), 97.1%; in experiment [3], 100% (inactive). Besides, the values for the GFP response relative to DMSO in experiment [2], in experiment [2] (setting [8]) and in experiment [2] (setting [9]) were 101% (inactive), 99.2% and 98.3%, respectively. Also, the GFP response, % of DMSO in experiment [4] is 92.5% (inactive); in experiment [5] it was 96.9% (inactive); in experiment [5] (setting [6]), 97.2%; in experiment [5] (setting [7]), 97.3%.
Consider `O=C(/C=C/c1ccccc1)Nc1ncn[nH]1`, for which the GFP response vs DMSO in experiment [1] is 97.4% (inactive); in experiment [1] (setting [6]) it was 97.3%; in experiment [1] (setting [7]), 96%; in experiment [3], 102% (inactive). The GFP response relative to DMSO is 135% (inactive) in experiment [2], 125% in experiment [2] (setting [8]) and 137% in experiment [2] (setting [9]). The GFP response, % of DMSO is 98% (inactive) in experiment [4], 97.8% (inactive) in experiment [5], 100% in experiment [5] (setting [6]) and 94.5% in experiment [5] (setting [7]).
For `COc1ccc(COC(=O)c2n[nH]c3ccccc23)cc1F`, the GFP response vs DMSO in experiment [1] is 98.4% (inactive); in experiment [1] (setting [6]), 96.7%; in experiment [1] (setting [7]), 98.2%; in experiment [3], 102% (inactive). In addition, the values for the GFP response relative to DMSO in experiment [2], in experiment [2] (setting [8]) and in experiment [2] (setting [9]) were 97.4% (inactive), 98.7% and 99.3%, respectively. Also, the GFP response, % of DMSO in experiment [4] was 95% (inactive); in experiment [5], 106% (inactive); in experiment [5] (setting [6]), 108%; in experiment [5] (setting [7]), 104%.
As for `Cc1cccc(CS(=O)(=O)c2ncc(Cl)c(C(=O)NCc3ccc4c(c3)OCO4)n2)c1`, the GFP response vs DMSO in experiment [1] was 99.7% (inactive); in experiment [1] (setting [6]) it was 99%; in experiment [1] (setting [7]), 102%; in experiment [3], 102% (inactive). For the same compound, the GFP response relative to DMSO in experiment [2] was 90.2% (inactive); in experiment [2] (setting [8]), 91%; in experiment [2] (setting [9]), 91.1%. Further, the GFP response, % of DMSO in experiment [4] was 98.7% (inactive); in experiment [5], 107% (inactive); in experiment [5] (setting [6]), 105%; in experiment [5] (setting [7]), 108%.
`CC(=O)SC(C[N+](=O)[O-])c1cn(C(C)=O)c2ccccc12` (centres undefined): the GFP response vs DMSO in experiment [1] is 98.6% (inactive); in experiment [1] (setting [6]), 102%; in experiment [1] (setting [7]) it was 90.1%; in experiment [3], 96.8% (inactive). Further, the GFP response relative to DMSO in experiment [2] was 242% (active); in experiment [2] (setting [8]), 216%; in experiment [2] (setting [9]), 236%. In addition, the GFP response, % of DMSO in experiment [4] was 98% (inactive); in experiment [5] it was 94.4% (inactive); in experiment [5] (setting [6]), 97.4%; in experiment [5] (setting [7]), 88.2%.
`O=[N+]([O-])c1cc(C(F)(F)F)ccc1Sc1ccccn1`: the GFP response vs DMSO was 102% (inactive) in experiment [1], 101% in experiment [1] (setting [6]), 101% in experiment [1] (setting [7]) and 102% (inactive) in experiment [3]. Also, the GFP response relative to DMSO in experiment [2] is 97.4% (inactive); in experiment [2] (setting [8]), 98.7%; in experiment [2] (setting [9]), 98.3%. Besides, the GFP response, % of DMSO in experiment [4] was 99.2% (inactive); in experiment [5], 104% (inactive); in experiment [5] (setting [6]) it was 103%; in experiment [5] (setting [7]) it was 103%.
Regarding `CCC(=O)N/C(N)=N/c1nc2ccccc2o1`, the GFP response vs DMSO in experiment [1] is 83.5% (inactive); in experiment [1] (setting [6]) it was 85.1%; in experiment [1] (setting [7]), 84.8%; in experiment [3] it was 109% (inactive). Besides, the figures for the GFP response relative to DMSO in experiment [2], in experiment [2] (setting [8]) and in experiment [2] (setting [9]) were 110% (inactive), 106% and 112%, respectively. For the same compound, the GFP response, % of DMSO in experiment [4] was 96.2% (inactive); in experiment [5], 98.3% (inactive); in experiment [5] (setting [6]), 97.2%; in experiment [5] (setting [7]) it was 99.7%.
Regarding `COc1ccccc1N1C(=O)CC(Sc2nccc(C)n2)C1=O` (centres undefined), the GFP response vs DMSO in experiment [1] was 101% (inactive); in experiment [1] (setting [6]), 98.6%; in experiment [1] (setting [7]), 102%; in experiment [3], 99% (inactive). Besides, the values for the GFP response relative to DMSO in experiment [2], in experiment [2] (setting [8]) and in experiment [2] (setting [9]) were 95.7% (inactive), 95.9% and 95.2%, respectively. In addition, the GFP response, % of DMSO was 99.6% (inactive) in experiment [4], 98.8% (inactive) in experiment [5], 93.8% in experiment [5] (setting [6]) and 99.3% in experiment [5] (setting [7]).
Consider `COc1cc(NC(=O)c2cc3ccccc3o2)ccc1NC(=O)c1ccco1`, for which the GFP response vs DMSO in experiment [1] was 99% (inactive); in experiment [1] (setting [6]), 97.9%; in experiment [1] (setting [7]), 98.9%; in experiment [3] it was 102% (inactive). Further, the GFP response relative to DMSO was 96.7% (inactive) in experiment [2], 97.6% in experiment [2] (setting [8]) and 96.1% in experiment [2] (setting [9]). Further, the GFP response, % of DMSO in experiment [4] was 94.1% (inactive); in experiment [5], 104% (inactive); in experiment [5] (setting [6]) it was 105%; in experiment [5] (setting [7]), 103%.
For the compound `COc1ccc(CCNc2nc(-c3sc(C)nc3C)cs2)cc1OC`, the GFP response vs DMSO in experiment [1] was 96.6% (inactive); in experiment [1] (setting [6]), 97.6%; in experiment [1] (setting [7]) it was 95.4%; in experiment [3], 102% (inactive). The GFP response relative to DMSO in experiment [2] was 106% (inactive); in experiment [2] (setting [8]), 104%; in experiment [2] (setting [9]), 105%. Besides, the GFP response, % of DMSO in experiment [4] is 93.7% (inactive); in experiment [5], 101% (inactive); in experiment [5] (setting [6]), 103%; in experiment [5] (setting [7]), 99.7%.

The record behind these values is PubChem BioAssay.
